From ChEMBL document CHEMBL1137991, “Novel secoergoline derivatives inhibit both GABA and glutamate uptake in rat brain homogenates: synthesis, in vitro pharmacology, and modeling” (J Med Chem, 2004)

Tests used:
GABA transporter [1] = molecular target: T1, GABA transporter (Rattus norvegicus, UniProt P31647+P23978+P31646+P48056); test: In vitro inhibitory activity against [3H]-GABA transport in rat cerebrocortical membranes in the presence of NNC-711 (100 uM); Phase 1; assay type: cell membranes
How it was run: (§1)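 [3H]GABA (61 Ci/mmol) uptake by rat cerebrocortical membrane vesicles in buffer A, pH 7.5, at 30 °C, with 100 µM NNC-711 present. An IC50 was derived for each phase of the dose–response curve. Duplicates in 2–6 experiments, mean ± SD.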

GABA transporter [2] = molecular target: T1, GABA transporter; test: In vitro inhibitory activity against [3H]GABA transport in rat cerebrocortical membranes in the absence of NNC-711; Control; assay type: cell membranes
How it was run: (§2)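 Specific [3H]GABA (61 Ci/mmol) transport was measured at 30 °C in a native plasma membrane vesicle fraction from rat cerebral cortex. Vesicles were suspended in buffer A (Na+/K+/Ca2+/Mg2+ saline, 10 mM glucose, 0.1 mM aminooxyacetate, 20 mM HEPES, pH 7.5). Duplicates in 2–6 experiments. IC50 given as mean ± SD.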

GABA transporter [3] = molecular target: T1, GABA transporter; test: In vitro inhibitory activity against [3H]GABA transport in rat cerebrocortical membranes in the presence of NNC-711 (100 uM); Phase 2; assay type: cell membranes; how it was run: as §1
[4] = In vitro inhibition of [3H]DASP transport through rat cerebrocortical membranes without TBOA; Control; assay type: functional, cell membranes, Membrane
How it was run: (§3)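 Rat cerebrocortical native plasma membrane vesicle fraction, final pellet in buffer A (145 mM NaCl, 5 mM KCl, 1 mM CaCl2, 1 mM MgCl2, 10 mM glucose, 0.1 mM aminooxyacetate, 2 mM NaHCO3, 20 mM HEPES, pH 7.5). Specific [3H]D-aspartate (24 Ci/mmol) transport measured at 30 °C. Duplicates in 2–6 experiments. IC50 given as mean ± SD.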

[5] = In vitro inhibition of [3H]DASP transport through rat cerebrocortical membranes with 100 uM TBOA; Phase 1; assay type: functional, cell membranes, Membrane
How it was run: (§4)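 [3H]D-aspartate (24 Ci/mmol) transport into rat cerebrocortical plasma membrane vesicles in HEPES-buffered saline A, pH 7.5, at 30 °C, with 100 µM DL-TBOA present. An IC50 was taken for each phase of the dose–response curve. Duplicates in 2–6 experiments, mean ± SD.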

[6] = In vitro inhibition of [3H]DASP transport through rat cerebrocortical membranes with 100 uM TBOA; Phase 2; assay type: functional, cell membranes, Membrane; how it was run: as §4
GABA transporter [7] = molecular target: T1, GABA transporter; test: In vitro inhibitory activity against [3H]GABA transport in rat cerebrocortical membranes; assay type: cell membranes; how it was run: as §2
[8] = In vitro inhibition of [3H]DASP transport through rat cerebrocortical membranes; assay type: functional, cell membranes, Membrane; how it was run: as §3

For CCOC(=O)C1C(=O)C=C(c2ccccc2)C(C)N1C.Cl.O=C(O)C1=CCCN(CCON=C(c2ccccc2)c2ccccc2)C1, the IC50 (GABA transporter [1]) was 0.0037 µM, the IC50 (GABA transporter [2]) was 680 µM and the IC50 (GABA transporter [3]) was 360 µM.
COC(=O)/C=C(/c1ccccc1)C(C)N(C)CC(=O)OC.N[C@H](C(=O)O)[C@H](OCc1ccccc1)C(=O)O (configuration not stated) gave an IC50 [4] of 1100 µM, an IC50 [5] of 0.011 µM and an IC50 [6] of 1020 µM.
In the case of COC(=O)/C=C(\c1ccccc1)C(C)N(C)CC(=O)OC (configuration not stated), the IC50 (GABA transporter [7]) is reported as >> 1000 uM and the IC50 [8] is reported as greater than 1000 µM.
Compound COC(=O)/C=C(/c1ccccc1)C(C)N(C)CC(=O)OC.Cl.O=C(O)C1=CCCN(CCON=C(c2ccccc2)c2ccccc2)C1 has an IC50 (GABA transporter [1]) of 0.044 µM, an IC50 (GABA transporter [2]) of 1100 µM and an IC50 (GABA transporter [3]) of 491 µM.
Work on CCOC(=O)C1C(=O)C=C(c2ccccc2)C(C)N1C.N[C@H](C(=O)O)[C@H](OCc1ccccc1)C(=O)O (configuration not stated) yielded an IC50 [4] of 660 µM, an IC50 [5] of 0.009 µM and an IC50 [6] of 591 µM.
CCOC(=O)C1C(=O)C=C(c2ccccc2)C(C)N1C (configuration not stated) showed an IC50 (GABA transporter [7]) of 680 µM and an IC50 [8] of 660 µM.
For CCOC(=O)CNC(C)C(=O)c1ccccc1.Cl (configuration not stated), the IC50 (GABA transporter [7]) was >> 1000 uM and the IC50 [8] was greater than 1000 µM.
For CCOC(=O)CN(C)C(C)C(=O)c1ccccc1.Cl (configuration not stated), the IC50 (GABA transporter [7]) was >> 1000 uM and the IC50 [8] was greater than 1000 µM.
With CC1N(C)C[C@@H](C(=O)O)[C@H](C(=O)O)[C@@]1(O)c1ccccc1 (some centres not stated) the IC50 (GABA transporter [7]) was >> 1000 uM and the IC50 [8] was greater than 1000 µM.
For COC(=O)CN(C)C(C)C(=O)c1ccccc1.Cl (configuration not stated), the IC50 (GABA transporter [7]) was >> 1000 uM and the IC50 [8] was greater than 1000 µM.
For CCOC(=O)C1=C(c2ccccc2)C(C)N(C)CC1C(=O)OCC (configuration not stated), the IC50 (GABA transporter [7]) was >> 1000 uM and the IC50 [8] was greater than 1000 µM.
Compound CCOC(=O)/C=C(/c1ccccc1)C(C)N(C)CC(=O)OCC.Cl.O=C(O)C1=CCCN(CCON=C(c2ccccc2)c2ccccc2)C1 has an IC50 (GABA transporter [1]) of 0.18 µM, an IC50 (GABA transporter [2]) of 270 µM and an IC50 (GABA transporter [3]) of 380 µM.
Work on CCOC(=O)/C=C(/c1ccccc1)C(C)N(C)CC(=O)OCC (configuration not stated) yielded an IC50 (GABA transporter [7]) of 270 µM and an IC50 [8] of 420 µM.
In the case of CCOC(=O)/C=C(\c1ccccc1)C(C)N(C)CC(=O)OCC (configuration not stated), the IC50 (GABA transporter [7]) is reported as >> 1000 uM and the IC50 [8] is reported as greater than 1000 µM.
COC(=O)/C=C(/c1ccccc1)C(C)N(C)CC(=O)OC (configuration not stated) showed an IC50 (GABA transporter [7]) of 1100 µM and an IC50 [8] of 1100 µM.
For CCOC(=O)[C@@H]1CN(C)C(C)[C@](O)(c2ccccc2)[C@H]1C(=O)OCC (some centres not stated), the IC50 (GABA transporter [7]) was >> 1000 uM and the IC50 [8] was greater than 1000 µM.
CCOC(=O)/C=C(/c1ccccc1)C(C)N(C)CC(=O)OCC.N[C@H](C(=O)O)[C@H](OCc1ccccc1)C(=O)O (configuration not stated) showed an IC50 [4] of 420 µM, an IC50 [5] of 0.034 µM and an IC50 [6] of 386 µM.
With CCOC(=O)[C@H]1[C@H](C(=O)O)CN(C)C(C)[C@]1(O)c1ccccc1 (some centres not stated) the IC50 (GABA transporter [7]) was >> 1000 uM and the IC50 [8] was greater than 1000 µM.
